Eight molecules from ChEMBL document CHEMBL3352217, “Expanding the results of a high throughput screen against an isochorismate-pyruvate lyase to enzymes of a similar scaffold or mechanism” (Bioorg Med Chem, 2014) can be followed below.

Assay [1] can be described thus: Inhibition of Pseudomonas aeruginosa PAO1 PchB expressed in Escherichia coli BL21(DE3) using isochorismate as substrate assessed as salicylate production by fluorescence spectrometry. The method in brief: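 Untagged PchB at 50 nM in 50 mM potassium phosphate pH 8. […] Initial velocities at 25 °C were taken from salicylate fluorescence (ex 310/em 430 nm) over 120 s of the linear phase. IC50 came from dose-response percent inhibition.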

The nature of assay [2]: Inhibition of Pseudomonas aeruginosa PAO1 PchB expressed in Escherichia coli BL21(DE3) using isochorismate as substrate assessed as pyruvate production after 10 mins by microplate reader analysis. The method, boiled down:
(§1)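 Pyruvate output at 25 °C, with PchB at 50 nM in 50 mM potassium phosphate pH 8 started with isochorismate, or Irp9 at 200 nM started with chorismate. Substrate was above the 10 µM Km and inhibitor was varied. Samples taken at 2-min points were quenched in 0.25 g/L DNPH in 1 M HCl and held 10 min at 37 °C. NaOH was added and A515 read, converted to pyruvate by standard curve. Runs were in triplicate, giving IC50.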

Assay [3] has as its target T1, Bifunctional chorismate mutase/prephenate dehydratase (Escherichia coli (strain K12), UniProt P0A9J8).
T1 sequence (P0A9J8 whole entry): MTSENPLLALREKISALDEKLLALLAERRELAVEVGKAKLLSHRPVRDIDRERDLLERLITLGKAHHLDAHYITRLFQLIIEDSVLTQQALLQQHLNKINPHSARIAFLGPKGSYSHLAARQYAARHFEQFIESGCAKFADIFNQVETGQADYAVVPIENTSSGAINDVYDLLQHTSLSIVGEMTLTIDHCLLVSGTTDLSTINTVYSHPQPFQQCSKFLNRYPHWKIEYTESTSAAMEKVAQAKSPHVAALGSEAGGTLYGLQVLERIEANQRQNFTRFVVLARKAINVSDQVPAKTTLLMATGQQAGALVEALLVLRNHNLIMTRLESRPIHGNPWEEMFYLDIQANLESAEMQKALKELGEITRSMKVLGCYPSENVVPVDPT
Put plainly: Inhibition of Escherichia coli K-12 EcCM expressed in Escherichia coli BL21 Star (DE3) pLysS using chorismate as substrate assessed as disappearance of chorismate by stopped-flow analysis. The method in brief:
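His-tagged EcCM domain was Ni-affinity and size-exclusion purified. Post-mixing concentrations were 500 nM enzyme, chorismate at Km (600 µM) and inhibitor 0–500 µM. Rate was the A310 decrease over 30 s, in triplicate, giving IC50.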

Assay [4] is described as follows: Competitive inhibition of Pseudomonas aeruginosa PAO1 PchB expressed in Escherichia coli BL21(DE3) using isochorismate as substrate. The method in brief:
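Untagged PchB at 50 nM final, in 50 mM potassium phosphate pH 8 (plus 1 mM TCEP for stopped-flow runs), at 25 °C. Isochorismate was varied up to 75 µM and inhibitor up to 1.5 µM. Salicylate formation was followed by fluorescence (excitation 310 nm; emission 430 nm or 360 nm cutoff) as linear initial velocities, over 120 s on a cuvette fluorimeter or 30 s by stopped-flow.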

Assay [5] deals with T2, Salicylate synthetase, Irp9 (Yersinia enterocolitica, UniProt Q9X9I8).
T2 sequence (Q9X9I8 whole entry): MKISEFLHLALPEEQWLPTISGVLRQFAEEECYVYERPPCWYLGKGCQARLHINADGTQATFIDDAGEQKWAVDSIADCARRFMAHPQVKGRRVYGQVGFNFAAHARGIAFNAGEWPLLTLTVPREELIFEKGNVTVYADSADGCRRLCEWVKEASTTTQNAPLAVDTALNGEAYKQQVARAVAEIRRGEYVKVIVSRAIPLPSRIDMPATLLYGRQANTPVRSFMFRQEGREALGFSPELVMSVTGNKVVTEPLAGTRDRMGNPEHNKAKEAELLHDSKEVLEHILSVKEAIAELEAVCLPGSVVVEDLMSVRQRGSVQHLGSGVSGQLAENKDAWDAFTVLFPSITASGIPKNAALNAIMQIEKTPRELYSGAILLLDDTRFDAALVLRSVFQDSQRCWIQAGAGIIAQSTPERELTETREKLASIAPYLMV
Put plainly: Competitive inhibition of Yersinia enterocolitica Irp9 using chorismate as substrate. The method, boiled down: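 Stopped-flow kinetics at 25 °C in 50 mM Tris pH 7.5, 10 mM MgCl2, 10% glycerol. Final Irp9 was 100 nM, chorismate 0–40 µM and inhibitor 0–10 µM. Enzyme plus inhibitor was mixed with chorismate. Initial velocities came from the rise in salicylate fluorescence (ex 310 nm, 360 nm cutoff filter) over 30 s. Ki and inhibition mode were derived from these rates.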

Assay [6] addresses T1, Bifunctional chorismate mutase/prephenate dehydratase. Put plainly: Competitive inhibition of Escherichia coli K-12 EcCM expressed in Escherichia coli BL21 Star (DE3) pLysS using chorismate as substrate. The method, boiled down: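 N-terminally His-tagged chorismate mutase domain of pheA, purified by Ni-chelate and size-exclusion chromatography. Enzyme with inhibitor mixed 1:1 with chorismate. Final concentrations: enzyme 500 nM, chorismate 0–2 mM, inhibitor 0–50 µM. Initial rates read as the 30 s decrease in absorbance at 310 nm, giving Ki and inhibition mode.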

Assay [7] concerns Pseudomonas aeruginosa. The assay can be described thus: Antimicrobial activity against wild-type Pseudomonas aeruginosa PAO1 after 24 hrs by microplate reader analysis in presence of 5 uM FeCl3. The format is functional, organism-based. The settings on record: PAO1, 24 h. The method in brief: (§2)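 Overnight LB cultures were diluted to OD600 0.5 in PMH-D medium. Cells were added to PMH-D containing FeCl3, either 5 µM (iron-limited) or 200 µM (iron-rich), with inhibitor at 0–5 mM (DMSO vehicle). Plates were shaken at 37 °C for 24 h. Cells were then pelleted, the medium was removed, and cells were resuspended in LB. A600 was read. Growth was normalized to no-inhibitor cultures to give EC50.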

The subject of assay [8] is Pseudomonas aeruginosa. Put plainly: Antimicrobial activity against wild-type Pseudomonas aeruginosa PAO1 after 24 hrs by microplate reader analysis in presence of 200 uM FeCl3. The format is functional, organism-based. The method in brief: as §2
Assay [9] deals with Pseudomonas aeruginosa. The assay can be described thus: Antimicrobial activity against Pseudomonas aeruginosa PAO1 PvdA deletion mutant after 24 hrs by microplate reader analysis in presence of 5 uM FeCl3. It is filed as functional, organism-based. The settings on record: PAO1, 24 h. The method in brief: as §2
Assay [10] deals with Pseudomonas aeruginosa. Put plainly: Antimicrobial activity against Pseudomonas aeruginosa PAO1 PvdA deletion mutant after 24 hrs by microplate reader analysis in presence of 200 uM FeCl3. It is filed as functional, organism-based. The method, boiled down: as §2
The test system of assay [11] is Pseudomonas aeruginosa. Put plainly: Antimicrobial activity against Pseudomonas aeruginosa PAO1 PchE deletion mutant after 24 hrs by microplate reader analysis in presence of 5 uM FeCl3. It is filed as functional, organism-based. The settings on record: PAO1, 24 h. The method, boiled down: as §2
For assay [12], the system named is Pseudomonas aeruginosa. The assay can be described thus: Antimicrobial activity against Pseudomonas aeruginosa PAO1 PchE deletion mutant after 24 hrs by microplate reader analysis in presence of 200 uM FeCl3. It is filed as functional, organism-based. The method, boiled down: as §2
A further assay concerns Yersinia enterocolitica. The assay can be described thus: Antimicrobial activity against Yersinia enterocolitica ATCC 9610 after 24 hrs by microplate reader analysis in presence of 5 uM FeCl3. It is filed as functional, organism-based. The settings on record: ATCC 9610, 24 h. The method, boiled down:
as §2

The target of assay [13] is T2, Salicylate synthetase, Irp9. Put plainly: Inhibition of Yersinia enterocolitica Irp9 using chorismate as substrate assessed as pyruvate production after 10 mins by microplate reader analysis. The method, boiled down: as §1
A short description of assay [14]: Inhibition of Pseudomonas aeruginosa PAO1 PchB.
Assay [15] addresses T2, Salicylate synthetase, Irp9. The assay can be described thus: Inhibition of Yersinia enterocolitica Irp9 using chorismate as substrate assessed as salicylate production by fluorescence spectrometry. The method in brief: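 Irp9 at 100 nM in 50 mM Tris-HCl pH 7.5, 10 mM MgCl2, 10% glycerol. Reaction was started with chorismate, with inhibitor concentration varied. Initial velocities at 25 °C were taken from salicylate fluorescence (ex 310/em 430 nm) over 120 s of the linear phase. IC50 came from the dose-response.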

The next assay relates to Escherichia coli. Put plainly: Ratio of I50 to Km for Escherichia coli Chorismate mutase. The method, boiled down: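 N-His-tagged E. coli chorismate mutase domain (PheA), 500 nM. Chorismate at its Km (600 µM), inhibitor 0–500 µM, all post-mixing. Initial rates from A310 decrease over 30 s, in triplicate. I50 is the concentration giving 50% inhibition at substrate = Km, divided by Km.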

pEC50, pIC50, pKi: −log10 of the molar value.

Turning to `COC(=O)Oc1c([N+](=O)[O-])cc2oc(=O)sc2c1[N+](=O)[O-]`, the pIC50 in [1] was 6.06; in assay [2] it was 6.28; in assay [3] it was 4.49. The figures for the pKi in [4], in assay [5] and in assay [6] were 6.46, 6.10 and 4.40, respectively. Besides, the pEC50 with Pseudomonas aeruginosa [7] is below 2.30; with Pseudomonas aeruginosa [9], below 2.30; in the assay on Pseudomonas aeruginosa [11], below 2.30; with Yersinia enterocolitica, 2.64. Also, the EC50 result with Pseudomonas aeruginosa [8], with Pseudomonas aeruginosa [10] and with Pseudomonas aeruginosa [12] was “Not Active” each time.
As for `COC(=O)Oc1c(Cl)cc2oc(=O)sc2c1[N+](=O)[O-]`, the results for the pIC50 in assay [1], in assay [2] and in assay [3] were 5.48, 5.74 and 4.35, respectively. For the same molecule, the IC50 result in [13] was “Not Active”.
`O=P(O)(O)C12CC3CC(CC(C3)C1)C2` had a pKi in [14] below 2.30.
Regarding `O=c1oc2cc(Br)c(O)c(Br)c2s1`, the pIC50 in assay [1] was 5.00; in [2], 5.00; in [3], 3.92.
Take `O=C(O)c1cccc(S(=O)(=O)Nc2ccccc2C(=O)O)c1`: the negative-log IC50 (pIC50) is 6.60 in [1], 6.66 in assay [2] and 3.77 in [3]. For the same molecule, the IC50 result in assay [15] and in assay [13] was “Not Active” each time.
In the case of `O=C1S/C(=C/c2cc([N+](=O)[O-])cc([N+](=O)[O-])c2O)C(=O)N1c1ccccc1`, the pIC50 is 5.85 in [1], 5.85 in assay [2] and 4.07 in assay [3]. Further, the IC50 result in assay [13] is recorded as “Not Active”.
Take `O=C(O)c1cc(S(=O)(=O)Nc2ccccc2C(=O)O)ccc1Br`: the pIC50 is 6.62 in assay [1], 7.03 in assay [2] and 3.70 in assay [3]. The IC50 entry in [15] and in assay [13] was “Not Active” throughout.
Turning to `O=C(O)C1CC2(C(=O)O)C=CC(O)C(C2)O1` (configuration not stated), the negative-log Ki (pKi) in [14] was 5.70. For the same molecule, the Ratio in the assay on Escherichia coli turned out to be 0.008.
